From ChEMBL document CHEMBL3997787, “New pyridazinone-4-carboxamides as new cannabinoid receptor type-2 inverse agonists: Synthesis, pharmacological data and molecular docking” (Eur J Med Chem, 2017)

How the values were obtained:
Cannabinoid receptor 1 [1] = target: T1, Cannabinoid receptor 1 (Homo sapiens, UniProt P21554); experiment: Displacement of [3H]CP55940 from human CB1 receptor expressed in HEK293 EBNA cell membranes at 4 uM after 90 mins by liquid scintillation and luminescence counting method relative to control
T1 sequence (P21554 whole entry): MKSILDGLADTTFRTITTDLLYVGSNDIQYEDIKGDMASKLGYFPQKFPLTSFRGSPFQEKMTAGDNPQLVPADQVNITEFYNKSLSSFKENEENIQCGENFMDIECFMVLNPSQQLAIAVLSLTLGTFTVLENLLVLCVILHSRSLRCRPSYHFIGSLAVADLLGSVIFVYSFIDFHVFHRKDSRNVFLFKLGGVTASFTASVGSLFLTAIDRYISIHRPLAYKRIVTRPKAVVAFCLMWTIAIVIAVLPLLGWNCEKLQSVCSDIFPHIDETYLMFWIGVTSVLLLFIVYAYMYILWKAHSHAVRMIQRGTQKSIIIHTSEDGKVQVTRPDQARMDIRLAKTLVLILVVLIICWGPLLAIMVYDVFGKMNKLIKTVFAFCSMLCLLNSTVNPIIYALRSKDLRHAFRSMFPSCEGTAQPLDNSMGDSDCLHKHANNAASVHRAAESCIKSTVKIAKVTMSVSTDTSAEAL
How it was run: (§1)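 Single-concentration screen (4 µM) on transfected-cell membranes with human CB1R (about 8 µg/well, 0.1 nM [³H]CP,55-940, pH 7.4 Tris/MgCl₂/EDTA/0.5 mg/mL BSA) or CB2R (1.33 µg/well, 0.15 nM radioligand, pH 7.5 Tris/MgCl₂/EGTA/1 mg/mL BSA). Incubated 90 min at 30 °C. Nonspecific binding defined with 10 µM WIN 55,212-2; 100% binding taken without compound. Filtered through PEI-soaked GF/C filters and counted.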

Cannabinoid receptor 2 [2] = target: T2, Cannabinoid receptor 2 (Homo sapiens, UniProt P34972); experiment: Displacement of [3H]CP55940 from human CB2 receptor expressed in HEK293 EBNA cell membranes at 4 uM after 90 mins by liquid scintillation and luminescence counting method relative to control; how it was run: as §1
T2 sequence (P34972 whole entry): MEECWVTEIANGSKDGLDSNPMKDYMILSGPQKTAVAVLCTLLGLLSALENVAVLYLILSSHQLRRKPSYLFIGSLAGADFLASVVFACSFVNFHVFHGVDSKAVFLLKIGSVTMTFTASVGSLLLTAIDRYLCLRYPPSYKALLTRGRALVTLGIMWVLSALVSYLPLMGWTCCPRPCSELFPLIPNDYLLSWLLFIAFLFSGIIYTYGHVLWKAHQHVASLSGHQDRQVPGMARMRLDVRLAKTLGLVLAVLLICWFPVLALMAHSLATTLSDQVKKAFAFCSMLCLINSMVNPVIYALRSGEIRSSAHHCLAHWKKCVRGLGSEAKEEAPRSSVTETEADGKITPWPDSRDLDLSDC

Cannabinoid receptor 1 [3] = target: T1, Cannabinoid receptor 1; experiment: Displacement of [3H]CP55940 from human CB1 receptor expressed in HEK293 EBNA cell membranes after 90 mins by liquid scintillation and luminescence counting method
Cannabinoid receptor 2 [4] = target: T2, Cannabinoid receptor 2; experiment: Displacement of [3H]CP55940 from human CB2 receptor expressed in HEK293 EBNA cell membranes after 90 mins by liquid scintillation and luminescence counting method
Homo sapiens = organism: Homo sapiens; experiment: Selectivity ratio of Ki for human CB1 receptor to Ki for human CB2 receptor
Cannabinoid receptor 2 [5] = target: T2, Cannabinoid receptor 2; experiment: Inverse agonist activity at human CB2 receptor expressed in HEK293 EBNA cell membranes after 30 mins by [35S]-GTPgammaS binding assay; assay type: functional
How it was run: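 Saponin-permeabilized CB2R membranes (5 µg/well) with 0.3 nM [35S]-GTPγS and 10 µM GDP in 20 mM HEPES, 100 mM NaCl, 10 mM MgCl₂, pH 7.4. Compounds at 10⁻¹² to 10⁻⁵ M, 30 min at 30 °C; nonspecific signal with 10 µM GTPγS. Filtered, washed with 10 mM sodium phosphate and counted. IC50 and Emax from curve fitting, mean ± SEM of at least three triplicate experiments.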

Ki (Cannabinoid receptor 1 [3]; hek293) | Ki (Cannabinoid receptor 2 [4]; hek293) | Compound | inhibition (Cannabinoid receptor 1 [1]) | inhibition (Cannabinoid receptor 2 [2]) | Ki (Cannabinoid receptor 1 [3]; read-out: Ki) | Ki (Cannabinoid receptor 2 [4]; read-out: Ki) | Ratio Ki (Homo sapiens) | Emax (Cannabinoid receptor 2 [5]) | IC50 (Cannabinoid receptor 2 [5])
 |  | Cc1ccc(Cn2nc(-c3ccc(Cl)c(C)c3)cc(C(=O)NC3CCCCC3)c2=O)cc1 | > 70% | > 70% | > 4 µM | 240 nM | > 16.6 |  | 
 |  | Cc1ccc(Cn2nc(C(=O)N[C@@H]3C(C)(C)[C@@H]4CC[C@@]3(C)C4)cc2-c2ccc(Cl)c(C)c2)cc1 |  |  |  |  |  | -63.2% | 
 |  | Cc1cc(-c2cc(C(=O)NC3CCCCCC3)c(=O)n(Cc3ccc(F)cc3)n2)ccc1Cl | > 70% | > 70% | > 4 µM | 4.9 nM | > 816 |  | 
 |  | Cc1cc(-c2cc(C(=O)NC3CCCCC3)c(=O)n(Cc3ccc(F)cc3)n2)ccc1Cl | > 70% | > 70% | > 4 µM | 4.7 nM | > 851 | -60.7% | 25.3 nM
Nd(Insoluble) | Nd(Insoluble) | Cc1ccc(Cn2nc(-c3ccc(Cl)c(C)c3)cc(C(=O)NC3CCCCCC3)c2=O)cc1 |  |  |  |  |  |  | 
 |  | O=C(NC1CCCCCC1)c1cc(-c2ccccc2)nn(Cc2ccc(F)cc2)c1=O | > 70% | > 70% | 0.033 µM | 16 nM | 2 |  | 
 |  | Cc1cc(-c2cc(C(=O)NC34CC5CC(CC(C5)C3)C4)c(=O)n(Cc3ccc(F)cc3)n2)ccc1Cl | > 70% | > 70% | > 4 µM | 3.4 nM | > 1180 |  | 
 |  | Cc1cc(-c2cc(C(=O)NCCN3CCOCC3)c(=O)n(Cc3ccc(F)cc3)n2)ccc1Cl | > 70% | > 70% | > 4 µM | 311 nM | > 12.9 |  | 
 |  | Cc1cc(-c2cc(C(=O)N[C@H]3CC[C@@H](C)CC3)c(=O)n(Cc3ccc(F)cc3)n2)ccc1Cl | > 70% | > 70% | > 4 µM | 2 nM | > 2000 | -43.8% | 20.7 nM
 |  | C[C@H]1CC[C@H](NC(=O)c2cc(-c3ccccc3)nn(Cc3ccc(F)cc3)c2=O)CC1 | > 70% | > 70% | 0.322 µM | 66 nM | 5 |  | 
 |  | O=C(NC1CCCCC1)c1cc(-c2ccccc2)nn(Cc2ccc(F)cc2)c1=O | > 70% | > 70% | 0.467 µM | 44 nM | 11 |  | 
Nd(Insoluble) | Nd(Insoluble) | O=C(NC12CC3CC(CC(C3)C1)C2)c1cc(-c2ccccc2)nn(Cc2ccc(F)cc2)c1=O |  |  |  |  |  |  | 
Nd(Insoluble) | Nd(Insoluble) | Cc1ccc(Cn2nc(-c3ccc(Cl)c(C)c3)cc(C(=O)NC34CC5CC(CC(C5)C3)C4)c2=O)cc1 |  |  |  |  |  |  | 
 |  | Cc1cc(-c2cc(C(=O)N[C@@H]3C(C)(C)[C@@H]4CC[C@@]3(C)C4)c(=O)n(Cc3ccc(F)cc3)n2)ccc1Cl | > 70% | > 70% | > 4 µM | 2.6 nM | > 1540 | -58.7% | 51.2 nM
 |  | Cc1cc(-c2cc(C(=O)N[C@H]3CC[C@H](C)CC3)c(=O)n(Cc3ccc(F)cc3)n2)ccc1Cl | > 70% | > 70% | > 4 µM | 9 nM | > 444 |  | 
 |  | C[C@H]1CC[C@@H](NC(=O)c2cc(-c3ccccc3)nn(Cc3ccc(F)cc3)c2=O)CC1 | > 70% | > 70% | 0.115 µM | 5.7 nM | 20 | -65.7% | 35.2 nM
 |  | O=C(NC1CCCCCC1)c1c2c(nn(Cc3ccc(F)cc3)c1=O)-c1ccccc1C2 | > 70% | > 70% | > 4 µM | > 4000 nM |  |  | 
